For this series, the system named is MS2 coat protein. The series is described as follows: apparent Kd, MS2 coat protein; higher = weaker binding; RNA-MaP array; FMN 200 µM where present. The gist of the method:
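The apparent Kd is the median of filtered binding-curve fits, one per cluster, to green signal normalised to red-channel RNA signal and control-cluster median Fmax. The clusters were on Illumina sequencing chips, and stalled E. coli RNA polymerase had transcribed the designs on them. Titration used SNAP-549-labelled MS2 coat protein from 0.7 or 1.5 nM, doubling to 3 µM, without and then with constant ligand, in 100 mM Tris-HCl pH 7.5, 80 mM KCl, 4 mM MgCl2, BSA, DTT, yeast tRNA and Tween-20.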

Setting [1] is: designed as: ON switch for flavin mononucleotide, no ligand.
[2] abbreviates: ligand present: flavin mononucleotide, designed as: ON switch for flavin mononucleotide.
Setting [3] is: designed as: OFF switch for flavin mononucleotide, no ligand.
[4] abbreviates: ligand present: flavin mononucleotide, designed as: OFF switch for flavin mononucleotide.

Broadly, the apparent Kd is the concentration giving half-maximal binding under the conditions of the assay. On to “AUUAUACAUGAGGAUCACCCAUGUAAUUAAUUAAUUAAGAUCUAGGAUAUCAGCUCGUUUAGAGCUGAGAAGGAGAUCACAUGU”, for which the “apparent Kd” value is, setting by setting: under setting [1], 30.1 nM; under setting [2], 18.8 nM.

For “CGCUAAUAGAACGAUUUGUGAAGACAUGAGGAUCACCCAUGUAGAAGGACAACGGAAUAAACGUUGUAGGAUAUACACUUAGCG”, the “apparent Kd” value under setting [3] turned out to be 18.1 nM and the “apparent Kd” value under setting [4] amounted to 24.4 nM.

Take “AUGCUAGUGUGAGGAUAUUAACAUGAGGAUCACCCAUGUUGGAAGUACACGACAUGAGGUACAUUUAAGAAGGUACAUUAGCAU”: the “apparent Kd” value reads like this: under setting [3], 145 nM; under setting [4], 161 nM.

With “GAUCAGAUAGGAUAUACAGGCUCGUCUUUAUAUUGAUCCCGACAUGAGGAUCACCCAUGUAGAAGGAUCAGAUC”, the “apparent Kd” value runs as follows: under setting [3], 16.4 nM; under setting [4], 45.7 nM.

On to “UGUUUGUGAGGAUAUCCAAUAUAUGACAUGAGGAUCACCCAUGUUUCCACUCGUACCUCCGGAGAAGGCACUGCGU”, for which the “apparent Kd” value is 29.1 nM under setting [3] and 26 nM under setting [4].

As for “GGAUAGGACAGAGGAUAUACGUGCUAGAGAUACUAGCAAAAUUUCCUCACAUGAGGAUCACCCAUGUAGAAGGCCGUCCUAUCG”, the “apparent Kd” value runs as follows: under setting [3], 6.02 nM; under setting [4], 19.7 nM.

For the sequence “AGAUCACAUGAGGAUCACCCAUGUCAGGAUAUCGACUGAACAGCUUCGGCUGUUCAGUCGAGAAGGGACAAUUA”, the “apparent Kd” value under setting [3] was determined as 279 nM and the “apparent Kd” value under setting [4] was 860 nM.

For “GCCAUCACGUGAGGAUAUGCUCCCGUUUCGGGAGCAGAAGGCAUGUCAUAAGACAUGAGGAUCACCCAUGUAGUUAAGAUGGCA”, the “apparent Kd” value was 317 nM under setting [1] and 12 nM under setting [2].

As for “GUAGUGUAGUGAGGAUAUACGAGAUCGAUAGAUCGGCGAUCCAUAUAUACAUGAGGAUCACCCAUGUAGAAGGCACUUCACUAC”, the “apparent Kd” value reads like this: under setting [3], 7.5 nM; under setting [4], 91.5 nM.

As to “AGAAAACAUGAGGAUCACCCAUGUAGAAAUAUGGGAGGAUAUACAAAGACGAAAGUCAAGGUAGAAGGCCUAAAGA”, the “apparent Kd” value is, setting by setting: under setting [1], 86.7 nM; under setting [2], 27.4 nM.

As to “UGGACUGGGCAGAAGGGACAUGAGGAUCACCCAUGUCUUGGGCUACUUCAGUCAGGAUAUGCCCAUUAAAUAUCCGUGCAUCAA”, the “apparent Kd” value under setting [3] is 14.9 nM and the “apparent Kd” value under setting [4] worked out at 73.3 nM.

With “GUCGGAAACGACAAUGAUAGGACUGAGGAUAUACAUAAGUUAGUCCAUACAUGAGGAUCACCCAUGUAGAAGGCAGUCCUAUCU”, the “apparent Kd” value under setting [3] was 7.78 nM and the “apparent Kd” value under setting [4] worked out at 33.4 nM.

As for “UCCUGACAUGAGGAUCACCCAUGUUAGGAUAUGGCUUAGGGCGCGUCUGUGUGUUGGGUUAGAAGGGAUGUGGG”, the “apparent Kd” value by setting is: under setting [3], 17.6 nM; under setting [4], 16.8 nM.

As to “GUCCCGAGGGAGAAGGGCUAGAAGGUCCAGCUUAUGUGUGUUGCAACAUGAGGAUCACCCAUGUAGCAGGAUAUCCCUUGUACA”, the “apparent Kd” value runs as follows: under setting [3], 18.1 nM; under setting [4], 39.6 nM.

On to “AUGAGUAAAGCAGGAUAUCUAUUGUCUCUGUAACAUGAGGAUCACCCAUGUAGAGAAGGGCUUAGUCAUUCUCUUCGGAGUUGU”, for which the “apparent Kd” value reads like this: under setting [3], 17.4 nM; under setting [4], 16.6 nM.

On to “AUUUAAAUGUCAGGAUAUGUUAGUUUAUACUUAGUAGAAGGGAUAAUUAUACUCAAGUACAUGAGGAUCACCCAUGUUAAAUCA”, for which the “apparent Kd” value was found to be 21 nM under setting [1] and 18.5 nM under setting [2].

Turning to “AAAACAUGAGGAUCACCCAUGUAAAGAUCGGUCGAUCAAGGUGAGGAUAUACAAUAAUUGAUGGAGUAGAAGGCACUGGGUUGA”, the “apparent Kd” value reads like this: under setting [1], 227 nM; under setting [2], 127 nM.

“UCACGGGAUUGAGGAUAUAUAUUAAUUUUUACAAUAGAAGGCAAAUUUUUAGUUUUUUCACUUUACAUGAGGAUCACCCAUGUU”: the “apparent Kd” value by setting is: under setting [3], 27.5 nM; under setting [4], 25.5 nM.

Take “UGUCGGAGCAGAGGAUAUUACAUGAGGAUCACCCAUGUAUGAACCAAUAGCCGGAAACAGCAAUGUAAGAAGGCUGCUCCGACA”: the “apparent Kd” value under setting [3] turned out to be 4.64 nM and the “apparent Kd” value under setting [4] stood at 6.88 nM.

For “GACUGACGAGGAUAUACAUGAGGAUCACCCAUGUAAGAUCAGCGACGAUAGUCGCAAUGUAGAAGGCGUCAGUC”, the “apparent Kd” value is, setting by setting: under setting [3], 29.8 nM; under setting [4], 293 nM.

For the origin of these results see the EternaBench riboswitch data.
